From PubChem BioAssay
Sampled rows, rich in hits. Any-hit rate of the full collection: about 1.2%.
CaV13 ICDI inh: Primary screen for inhibitors of IQ motif and Ca2+-dependent inactivation inhibitor domain binding in CACNA1D, Förster resonance energy transfer in living cells, …; HEK cells, CFP/YFP FRET ICDI-IQ, plate reader, 10 min; percent FRET-ratio fall versus neutral wells; hit rate 0.098% among 340,000; inhibition, % at 12.3 µM;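 active means mean replicate inhibition of at least 30% and at least 1% of replicates passing that level; inconclusive means only one of the two criteria is met; inactive means neither criterion is met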
RanGTP-Imp inh: inhibitors of RanGTP-importin-beta interaction, primary screen, biochemical, FRET, CFP-Ran, YFP-importin-beta, homogeneous; Ran GTPase (GTP-bound) - importin-beta complex; cell-free CFP-Ran/YFP-importin-beta FRET ratio; inhibition, % (concentration not given with the values); hit rate 1.1% among 300,000;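 active means more than half of the replicate wells show a fall in the fluorescence ratio signal beyond about 16%, limit read from the data, passing the limit was not always enough; inconclusive means exactly half of the replicate wells pass the set limit; inactive means fewer than half of replicates pass the limit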
Runt-CBFb FRET: inhibitors of RUNX1 Runt–CBFb binding, primary screen, biochemical, FRET, Cerulean-Runt, Venus-CBFb, uHTS; Runt-related transcription factor 1 (Homo sapiens) + Core-binding factor subunit beta …; inhibition, % at 20 µM; hit rate 0.46% among 220,000; Cerulean-Runt/Venus-CBFb FRET ratio 530/480, 1 h;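 active means inhibition over about 50% at 20 µM in the single-dose screen, limit read from the data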
Target sequence (Q01196 whole entry, looked up): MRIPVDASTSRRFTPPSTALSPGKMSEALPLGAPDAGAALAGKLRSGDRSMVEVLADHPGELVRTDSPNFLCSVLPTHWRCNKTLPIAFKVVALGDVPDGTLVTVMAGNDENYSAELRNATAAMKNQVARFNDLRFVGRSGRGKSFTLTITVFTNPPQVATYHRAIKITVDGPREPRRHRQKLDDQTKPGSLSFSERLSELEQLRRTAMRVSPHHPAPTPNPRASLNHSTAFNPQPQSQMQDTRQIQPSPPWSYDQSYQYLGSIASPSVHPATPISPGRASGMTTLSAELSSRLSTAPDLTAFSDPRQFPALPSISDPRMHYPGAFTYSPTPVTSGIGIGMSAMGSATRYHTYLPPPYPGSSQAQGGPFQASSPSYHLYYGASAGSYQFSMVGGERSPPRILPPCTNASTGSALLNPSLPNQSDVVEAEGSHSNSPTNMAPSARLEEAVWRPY
Target sequence (Q13951 whole entry, looked up): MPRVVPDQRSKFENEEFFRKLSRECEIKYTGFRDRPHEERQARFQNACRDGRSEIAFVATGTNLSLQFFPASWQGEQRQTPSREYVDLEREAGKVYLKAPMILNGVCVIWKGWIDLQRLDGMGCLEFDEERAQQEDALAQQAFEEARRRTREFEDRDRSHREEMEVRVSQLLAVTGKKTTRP
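Buffer or medium: Tris pH 7.5 buffer with BSA. Assay system: Cerulean-labeled Runt domain protein. Amount: each fluorescent fusion protein 100 nM. Read-out basis: loss of energy transfer signal. Incubation: 1 h compound exposure, room temperature. Probe or stimulus: Venus-CBFb binding partner, 100 nM. Detection: FRET, excitation 422 nm, emission at 530 and 480 nm.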
Runt-SMMHC FRET: inhibitors of RUNX1 Runt–CBFb-SMMHC binding, primary screen, biochemical, FRET, Cerulean-Runt, Venus-CBFb-SMMHC, uHTS. Runt-related transcription factor 1 (Homo sapiens) + Core-binding factor subunit beta …. Cerulean-Runt/Venus-CBFb-SMMHC FRET ratio 530/480, 1 h. inhibition, % at 20 µM. hit rate 0.74% among 220,000. AID 1434, 2008;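 active means mean inhibition across duplicate retests at 20 µM reaching about 50%, limit read from the data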;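 further: inhibitors lower the FRET ratio by blocking Runt binding to CBFb-SMMHC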
A number is an active result; – = inactive; ? = inconclusive; · = not tested or not shown.

SMILES	CaV13 ICDI inh	RanGTP-Imp inh	Runt-CBFb FRET	Runt-SMMHC FRET
Cc1cccc(NC(=S)NC(=O)CC2CC(C)(C)OC2=O)c1 (centres undefined)	–	–	–	–
Cc1onc(-c2ccccc2)c1C(=O)Nc1sc2c(c1C(N)=O)CCC2	–	50.8	–	–
COc1ccc(C(=O)NCCNc2nc3c(C)cccc3cc2C#N)cc1OC	–	39.5	·	·
Cc1c(O)ccc2c3c(c(=O)oc12)CCCC3	–	·	75	90
Cc1oc2cc(O)ccc2c(=O)c1Oc1ccccc1	·	–	–	–
CNc1cc(-c2cccc(C(=O)N3CCOCC3)c2)ncn1	–	·	·	·
CCOC(=O)c1cc2c(=O)n3ccccc3nc2n(CCCOC)c1=NC(=O)c1ccncc1	152.6	–	64.8	92.2
COc1cccc(CN2C(=O)c3cccc(N)c3C2=O)c1	–	?	–	73
Cc1onc(-c2ccccc2)c1C(=O)NC(=S)Nc1sc2c(c1C#N)CCC(C)C2 (centres undefined)	–	–	–	–
c1cc2ccc3ccc(CN4CCOCC4)c4ccc(c1)c2c34	–	45	·	–
CCNC(=O)/C(C#N)=C/c1c(N2CCOCC2)nc2ccccn2c1=O	–	–	63	81
C=CCn1c(Sc2nnc(C)s2)nc2c1c(=O)[nH]c(=O)n2C	–	–	–	–
CCOC(=O)Cc1c(C)c2c(O)cc(O)cc2oc1=O	–	–	–	68
Cc1[nH]c2ccccc2c1CCCO	–	17.7	–	–
Cc1ncc(CO)c(/C=N/NC(=O)c2ccc(Br)cc2)c1O	·	21.0	–	58.5
Cc1cc(C)c(C#N)c(SCc2nc3ccccc3[nH]2)n1	·	19.4	–	–
Oc1ccc(N=C/C=C/c2ccc(Br)cc2)cc1-c1nc2ccccc2s1	·	38.4	–	–
CC(C)C[C@H]1CN(CCCC[C@@H]2CNC(=O)C(=O)N2CC2CCCCC2)C(=O)C(=O)N1Cc1ccccc1	–	·	·	·
O=C(Nc1ccc(Cc2ccncc2)cc1)c1cccc([N+](=O)[O-])c1	–	–	–	–
O=C1COc2ccc(C(=O)/C=C/c3ccccc3)cc2N1	–	–	–	–
CN1CCc2c(sc3c2C(=O)NC(c2ccccc2)N3)C1 (centres undefined)	–	–	106.2	76.0
COCC1CCN(Cc2c(C(=O)N3CCN(C4CCCCC4)CC3)nc3ccccn23)C1 (centres undefined)	–	111	·	·
Clc1ccc(CN2CCCCCC2)cc1	–	–	·	·
CC1CC1c1ccc(/C=C(\C#N)C(=O)Nc2ccc(Cl)cc2Cl)o1 (centres undefined)	–	39.6	–	–
CC(=O)n1nc(-c2ccccc2)cc1-c1ccccc1	–	–	·	·
SMILES	CaV13 ICDI inh	RanGTP-Imp inh	Runt-CBFb FRET	Runt-SMMHC FRET
O=C(O)c1cc(-c2ccc(/C=C3\NC(=O)N(c4ccccc4)C3=O)o2)ccc1Cl	–	–	–	82.5
CCCNC(=O)COC(=O)c1cccnc1Nc1ccccc1F	–	–	–	–
C=C(C)Cc1c(C)c(C#N)c2nc3ccccc3n2c1N1CCCCC1	–	29	–	–
Cc1cccc(COCC(Cc2ccccc2)N2CCN(C(=O)c3cccc(Cl)c3)CCC2=O)c1 (centres undefined)	–	–	–	–
Cc1c(Br)c(=O)oc2c(Br)c(O)ccc12	–	–	–	86
CCOc1ccccc1/C=C/c1nc2ccccc2[nH]c1=O	–	70.7	·	·
O=C(c1nc2ccccn2c1CN1CCCC(O)C1)N1CCN(C2CCCCC2)CC1 (centres undefined)	–	103	·	·
CC(C)CN(Cc1c(O)ccc2c3c(c(=O)oc12)CCC3)CC(C)C	–	–	–	100
COCCNC(=O)/C(C#N)=C/c1c(N2CCN(C)CC2)nc2ccccn2c1=O	–	97	·	·
CCCCNc1nc2c(-c3ccccc3)nnn2c2ccccc12	–	–	–	–
Cc1c(CCC(=O)NCCCN2CCCC2=O)c(=O)oc2cc(O)ccc12	·	–	·	·
O=C(Nc1ccc(Nc2ccncc2)cc1)c1ccc(Nc2ccnc3ccc([N+](=O)[O-])cc23)cc1	–	–	–	57
O=C(OCc1nnc(-c2ccc(Cl)cc2)o1)C12CC3CC(CC(O)(C3)C1)C2	–	–	–	–
Cc1cc(-c2ccco2)n2c(nc3ccccc32)c1C#N	–	–	–	–
CCCCNC(=S)N=Nc1c(O)[nH]c2ccccc12	–	–	–	–
COc1cccc(-c2cn3nc4c(nc3n2)CCCC4)c1	·	46	–	–
c1coc(CNc2c3c(nc4ccccc24)CCC3)c1	–	78.9	–	–
CCNc1nc(ON=C(C)C)nc(N(C)C)n1	–	–	–	–
CCCOc1ccc(NC(=O)c2c(-c3ccccc3)noc2C)cc1	36.1	–	–	–
COc1ccc(C(=O)NCC2CCN(C(=O)C(=O)c3cccs3)CC2)cc1	–	·	·	·
CN(C(=O)COC(=O)C1COc2ccccc2O1)c1c(N)n(Cc2ccccc2)c(=O)[nH]c1=O (centres undefined)	–	–	·	·
CC(=O)c1sc(N/N=C\c2ccccc2O)nc1C	–	37.9	·	·
CCN(CC)CCNc1cc(C)c(C#N)c2nc3ccccc3n12	–	–	·	·
C=CCn1c(-c2cccs2)nc2ccccc21	·	·	–	–
COc1ccc(C2C(C#N)=C(SC)NC3=C2C(=O)CC(C)(C)C3)cc1 (centres undefined)	–	–	–	–
SMILES	CaV13 ICDI inh	RanGTP-Imp inh	Runt-CBFb FRET	Runt-SMMHC FRET
CC1CCCN(Cc2c(O)ccc3c4c(c(=O)oc23)CCCC4)C1 (centres undefined)	–	–	–	78.7
CCCCn1c2nc3ccccc3nc2c2c(=N)oc(C)nc21	–	·	–	79
COCCn1c(CCC(=O)O)ccc1-c1cccs1	–	–	–	55.1
Cc1c(Cc2ccccc2)c(=O)oc2c(CN(C)C)c(O)c(Cl)cc12	–	71	126	90
O=C(c1ccccc1)[C@@H]1[C@@H](C(=O)c2ccc(F)cc2)[C@@]2(C(=O)Nc3ccccc32)[C@H]2c3ccccc3C=CN12	–	21	–	–
Oc1c(Cl)cc(Cl)cc1/C=N/Nc1ncc(Br)cn1	–	–	–	–
